Compound activity: PubChem, several laboratories
Compounds with a hit are over-represented: about 3.8% of the library has one in this group of screens.
Yeast life ext: yeast lifespan extension. AID 775. S. cerevisiae growth with nicotinamide, OD615; deaD strain in restrictive glucose medium. 130,000 tested, 0.68% active. inhibition of the nicotinamide effect, % at 10 µM;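 active = inhibition above a set limit, placed 3 SD over the median of all compounds, cut at about 26% in these data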;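 also: 0% = nicotinamide-treated wells and 100% = cells grown without nicotinamide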
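assay system = DeaD-strain S. cerevisiae | buffer or medium = restrictive glucose medium | reagent = 1.5 mM nicotinamide | compound = 10 µM single point, 0.25% DMSO | incubation = 48 h compound exposure at 30 °C, humidified | signal = OD615 measurement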
RAM network inh: blocks the yeast RAM network; 190,000 tested, 1.8% active; AID 868; inhibition, % at 50 µM; S. cerevisiae dse1pr::URA3 reporter, 5-FOA growth OD615, 2 d; analog-sensitive cbk1-as2 kinase mutant strain;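 active = inhibition above a set limit, 3 SD over mean compound inhibition, cut at about 8.4% in these data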;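 also: 0% = DMSO-only wells with no growth and 100% = 10 µM 1-NA-PP1 full growth; inhibition rescues growth on 5-FOA so higher OD means more RAM inhibition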
BB579 growth dn: reduces growth of yeast BB579 in restrictive medium. inhibition, % at 10 µM. 140,000 tested, 0.51% active. S. cerevisiae BB579 growth, OD615, 48 h;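 active = inhibition above a set limit, 3 SD over the mean compound inhibition, cut at about 44% in these data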
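Test system: S. cerevisiae DeaD strain BB579 yeast; Medium: restrictive CSMM-D medium; Compound: one dose, 10 µM compound with 0.25% DMSO; Incubation: 4 h cell preincubation, 48 h compound exposure, 30 °C humidified; Signal: OD at 615 nm; Benchmarks: amphotericin B at 10 µg/mL as positive control.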
Measles CPE: protection of cells from measles virus; 140,000 tested, 1.5% active; Measles virus-infected cells, CPE protection, absorbance; AID 841; protection (pct of control), % at 4 µM; in the data active = protection mostly above about 24%, no sharp cut-off; inactive = mostly below about 26%
* marks the source's active call; other numbers are inactive results; . = no result given.

SMILES	Yeast life ext	RAM network inh	BB579 growth dn	Measles CPE
C=C(Cl)COc1cc(C)cc2oc(=O)cc(CC)c12	-11.3	1.1	-23.1	3.0
Cn1c(C(=O)NCc2ccccc2)cc2oc3ccccc3c21	-20.1	2.9	-9.3	73.2*
CCOc1ccc(C(=O)NC(=S)Nc2ccccc2N2CCOCC2)cc1Br	7.7	4.5	-26.9	22.8
Cc1ccc(N=Nc2c(=O)[nH]n3c(C)cc(C)nc23)cc1	-11.6	3.5	6.9	17.2
C[C@H](N)c1nnc(SCc2c(Cl)cccc2Cl)o1	3.1	0.9	-32.0	2.9
O=C(CN(CCc1ccccc1)C(=O)CNS(=O)(=O)c1ccc(F)cc1)NCC1CCCO1 (stereo not drawn)	-4.7	2.4	-16.2	33.4*
CC(C)(C)c1ccc(/C([O-])=C(/C(=S)NCc2ccco2)[n+]2ccccc2)cc1	-3.3	-0.7	-38.2	3.6
COc1ccc(CNC(=O)c2c(C)oc3c2C(=O)c2ccccc2C3=O)cc1	5.5	2.6	10.9	9.8
CC(C)CNC(=O)c1ccccc1NC(=O)CN(c1ccccc1)S(=O)(=O)N(C)C	.	1.1	.	.
Cn1c(C(=O)NCc2cccs2)cc2oc3ccccc3c21	-27.0	5.4	-13.2	47.6*
Cc1c(C(=O)N/N=C/c2ccc(Cl)cc2)[nH]c2ccc(Cl)cc12	3.5	8.5*	-50.7	1.5
COCCCN1C(=O)C(O)=C(C(=O)c2ccco2)C1c1ccc(Br)cc1 (stereo not drawn)	-24.1	9.1*	-39.0	3.7
COC(=O)c1c(NC(=O)Cn2nc(C(F)F)cc2C(F)F)sc(C)c1C	-16.2	2.4	-32.5	7.5
CCN(c1ccccc1)S(=O)(=O)c1ccc(C(=O)Oc2ccc(C(C)=O)cc2)cc1	6.7	9.1*	-25.7	12.0
CC(Oc1ccc(-c2ccccc2)c(F)c1)c1ccn(S(=O)(=O)c2ccc(F)cc2)n1 (stereo not drawn)	1.1	9.4*	-26.8	4.0
Cc1cc(C(=O)COC(=O)c2cccnc2Cl)c(C)n1-c1c(C)n(C)n(-c2ccccc2)c1=O	.	1.5	.	.
Cc1cc(C(C)C)n2c(nc3ccccc32)c1C#N	.	2.7	.	.
CCOC(=O)C1CCCCN1C(=O)CCc1c(C)nc2cc(-c3ccccc3)nn2c1C (stereo not drawn)	9.8	-0.3	47.6*	2.2
COc1cccc(C(=O)CSc2nnnn2C2CCCCC2)c1	-5.6	1.4	-23.3	36.6
CC(=O)N1CCN(c2ccc(NC(=O)COc3ccc(Cl)cc3Cl)cc2)CC1	-4.4	10.1*	-5.4	4.6
O=C(O)c1ccccc1C(=O)Nc1ccc(Oc2cccc3ccccc23)cc1	.	3.6	.	.
O=C(NCc1ccco1)c1cc(C(=O)C2CCCCC2)c[nH]1	96.0*	2.6	-56.2	15.2
Cc1nnn(C23CC4CC(CC(CC(=O)Nc5ccc(C)c(C)c5)(C4)C2)C3)n1	0.4	1.2	-26.4	18.0
CCc1ccc(NC(=S)N(CCCN2CCN(C)CC2)Cc2cccs2)cc1	-4.0	-0.8	5.6	52.8*
COc1ccc(S(=O)(=O)N2CCCC(C(F)(F)F)C2)cc1 (stereo not drawn)	.	0.1	.	.
SMILES	Yeast life ext	RAM network inh	BB579 growth dn	Measles CPE
CCCCCCn1nc(C(=O)Nc2nc3c(s2)CCCC3)c2ccccc2c1=O	2.8	10.9*	-17.5	9.5
COc1c(F)c(F)c(C(=O)O)c(Nc2ccc(C)cc2C)c1F	.	0.1	.	.
CCC(C)NC(=O)C1CN(S(=O)(=O)c2ccccc2)CCN1S(=O)(=O)c1ccccc1 (stereo not drawn)	-12.7	2.0	26.6	17.7
N/C(=N\OC(=O)c1ccc(Cl)cc1Cl)c1ccccc1	-13.2	3.5	95.6*	9.7
c1ccc(CCn2c3ccccc3c3nnc(SCc4ccc5nonc5c4)nc32)cc1	-7.2	4.2	-72.1	24.2*
CCOC(=O)c1cnc(-n2nc(C)cc2C)nc1NCCc1ccccc1	-14.9	-1.5	52.3*	27.1
CN(Cc1ccc(-n2cccn2)cc1)Cc1nc(-c2cnccn2)no1	.	4.2	.	.
CCN(CC)S(=O)(=O)c1ccc(Cl)c(NC(=O)COc2ccccc2[N+](=O)[O-])c1	6.7	8.8*	-27.0	9.1
O=C(NCC1CCCO1)c1c(O)c2cccc3c2n(c1=O)CC3 (stereo not drawn)	12.8	0.3	-41.1	55.4*
c1ccc(Cc2nnc3sc(-c4ccccn4)nn23)cc1	-24.0	-0.5	-27.1	62.0*
CCc1ccc(N(C(=O)c2csnn2)C(C(=O)NCc2ccccc2)c2ccco2)cc1 (stereo not drawn)	-8.6	2.1	-7.5	34.7*
COc1ccc(O)c(C(=O)c2cc(C#N)c(=O)n(CC3CCCO3)c2)c1 (stereo not drawn)	113.4*	0.7	-19.6	3.4
O=C1CC(c2ccc(F)cc2)CC(O)=C1C=NCCN1CCN(C(=O)Nc2ccccc2)CC1 (stereo not drawn)	90.2*	0.4	-35.7	4.1
Cn1c(CO)c(-c2ccccc2)c2cc([N+](=O)[O-])ccc21	-12.8	3.8	-89.1	36.8*
CCCCOC(=O)n1c(=O)oc2cc(S(=O)(=O)N3CCCCC3)ccc21	68.5*	1.4	-45.8	9.2
CCN(CC)c1ccc(/C=C2\C(=O)c3ccc(C(=O)O)cc3C2=O)cc1	2.7	10.0*	-62.2	4.2
COc1ccc(/C=C/C(=O)c2ccc(O)cc2)cc1COc1ccc(F)cc1	-1.8	6.2	-34.4	-0.7
O=c1cc(O)c2c(=O)n(-c3ccccc3)c3c(c2o1)CCCCCC3	46.5*	1.2	-6.7	35.8*
COc1ccc(C)cc1NC(=O)C(OC(=O)CNC(=O)c1ccc(Oc2ccccc2)cc1)c1ccccc1 (stereo not drawn)	-1.0	6.4	-16.3	8.5
COCc1nnc(NC(=O)CSc2ccc(C)cc2)s1	-17.5	3.5	-54.0	23.2*
COc1ccc(CCNCC(=O)Nc2ccccc2C(F)(F)F)cc1	.	-0.2	.	.
CCOC(=O)C(C)n1nc(/C=C/c2ccccc2)ccc1=O (stereo not drawn)	-26.2	0.7	-53.9	88.5*
NNc1nc2c(Cl)ccc(Cl)c2s1	-4.2	3.8	-52.1	5.9
COc1cccc2c(=O)n(CC(=O)Nc3ccccc3)ccc12	-4.0	2.3	6.2	90.2*
Cn1c(N)c(C(=O)COC(=O)c2ccc(S(=O)(=O)N3CCCCC3)cc2)c(=O)n(C)c1=O	.	-0.8	.	.
SMILES	Yeast life ext	RAM network inh	BB579 growth dn	Measles CPE
Nn1c(SCc2cc([N+](=O)[O-])cc3c2OCOC3)nnc1-c1cccnc1	.	3.0	.	.
CC(C)c1ccc(/C=C2\NC(=S)N(Cc3cccnc3)C2=O)cc1	.	5.2	.	.
COc1ccc(/C=N/Nc2nnc(Cc3ccc(OC)c(OC)c3)c(=O)[nH]2)cc1	2.1	4.2	-25.8	21.8
Cc1cc(C(=O)COC(=O)c2ccc(Br)o2)c(C)n1Cc1ccco1	.	10*	.	.
O=C(Cn1c(=O)oc2cc(S(=O)(=O)N3CCc4ccccc43)ccc21)NC1CCCC1	-11.5	3.1	-47.5	15.1
CC(C)CSc1nnc(N)s1	-2.9	1.1	-69.3	6.2
COc1ccc(OC)c(C2C(C(C)=O)=C(O)C(=O)N2Cc2cccnc2)c1 (stereo not drawn)	81.7*	1.9	-26.5	8.8
O=C(NCc1ccccc1)c1cccc(Br)n1	-6.4	-0.7	-22.6	44.4*
Oc1ccc(COCc2ccccc2)c2cccnc12	-16.4	0.7	99.2*	2.2
Cc1ccc(C(C)C)c(OCc2nnc(SCC(=O)Nc3ncc(C)s3)n2C)c1	7.5	8.6*	-72.8	6.7
O=C(C1=C[C@H](c2ccc(Br)cc2)C[C@H](OCc2ccc(CO)cc2)O1)N1CCOCC1	.	4.9	.	.
CC(C)(C)C(=O)Nc1cc(S(=O)(=O)Nc2ccc(Cl)cc2)ccc1Cl	8.0	11.2*	-25.4	3.6
